NPY-Y1 antag: blocks the human neuropeptide Y Y1 receptor. P25929. HEK293-CNG Y1 cells, membrane potential fluorescence; NPY at EC95, then isoproterenol. inhibition, % at 3.6 µM. 1% of 200,000 active;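 active = inhibition above the campaign mean inhibition of all tested compounds plus 3 SD, cut at about 20% in these data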
Target sequence (P25929 whole entry, looked up): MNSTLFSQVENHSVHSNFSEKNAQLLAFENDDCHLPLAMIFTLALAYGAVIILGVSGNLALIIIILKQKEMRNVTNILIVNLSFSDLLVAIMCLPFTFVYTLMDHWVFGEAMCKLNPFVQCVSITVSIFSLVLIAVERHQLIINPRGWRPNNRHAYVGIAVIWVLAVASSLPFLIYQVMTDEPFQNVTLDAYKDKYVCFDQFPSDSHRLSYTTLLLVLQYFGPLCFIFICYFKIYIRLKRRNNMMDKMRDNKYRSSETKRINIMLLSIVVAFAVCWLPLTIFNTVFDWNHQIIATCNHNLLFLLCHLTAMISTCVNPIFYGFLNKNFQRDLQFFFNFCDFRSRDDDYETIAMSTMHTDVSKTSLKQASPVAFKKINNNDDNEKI
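Benchmarks – high control isoproterenol alone, low control NPY with isoproterenol · Material – HEK293 Y1/CNG channel cell line · Times – dye 3 h, compound 60 min room temperature, stimulation 45 min · Probe or stimulus – NPY (25 nM), isoproterenol (1 µM), Ro 20-1724 (25 µM) · Evaluation – % inhibition of NPY effect · Signal – fluorescence, membrane potential probe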
S1P4 antagonist: blocks the human S1P4 receptor. S1P4-expressing cells, antagonist mode, reporter read-out. inhibition, % at 4.98 µM. AID 1510. 0.26% of 220,000 active. O95977; in the data active = inhibition above about 29%
NPY2 pot ag: human NPY-Y2 potentiation or agonism, primary screen; activation, % at 3.6 µM; cells expressing NPY-Y2, potentiator/agonist read-out; P49146; AID 1359; 0.45% of 220,000 active; in the data active = activation above about 27%;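 also: cells stimulated with NPY near EC25 plus isoproterenol at EC100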
NPY-Y2 antag: NPY-Y2 (human) receptor antagonism. P49146. NPY-Y2 expressing cells, antagonist mode. inhibition, % at 2.7 µM. 0.99% of 140,000 active. AID 793; in the data active = inhibition above about 17%
NPY-Y1 PAM-ag: potentiates or activates human NPY-Y1 receptor; NPY-Y1 expressing cells, potentiator/agonist activation; activation, % at 3.6 µM; 0.37% of 220,000 active; in the data active = activation above about 33%, passing the limit was not always enough;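 also: cells stimulated with NPY at EC10 then isoproterenol at EC100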
S1P4 ag: human S1P4 receptor agonism; O95977; S1P4-expressing cell line, agonist reporter assay; activation, % at 4.98 µM; 0.35% of 220,000 active; AID 1509; in the data active = activation above about 11%
NPY1 antag ctr: antagonizes human NPY-Y1, counter-screen to NPY-Y2 antagonists; shares compounds with NPY-Y2 antag; cell-based NPY-Y1 antagonism counterscreen; inhibition, % at 3.6 µM; 19% of 710 active; in the data active = inhibition above about 20%;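 also: cells challenged with NPY then isoproterenol with cAMP sensed through a CNG channel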
NPY2 antag conf: human NPY-Y2 antagonism, confirmation; shares compounds with NPY-Y2 antag; HEK293 NPY-Y2 CNG channel, membrane potential fluorescence; inhibition, % at 2.8 µM; 32% of 710 active; AID 1257;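 active = mean inhibition of triplicate wells above the hit cutoff set in the primary screen, cut at about 17% in these data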
Hits are given with their value; 0 = inactive; - = no result given; ! = repeats disagree. Only some compounds are listed: those with a hit (about 2.4% of all), similar ones and a draw of the others.

SMILES | NPY-Y1 antag | S1P4 antagonist | NPY2 pot ag | NPY-Y2 antag | NPY-Y1 PAM-ag | S1P4 ag | others
CCOc1cccc(C2NCc3ccccc3-n3cccc32)c1O (stereo not drawn) | 0 | 0 | 0 | 0 | 0 | 0
CC(Cc1ccccc1Sc1ccccc1O)N(C)C (stereo not drawn) | 0 | 0 | 0 | 0 | 0 | 0
CN1CC[C@]2(c3cccc(O)c3)Cc3nc4ccccc4cc3C[C@H]2C1 | 0 | 0 | 0 | - | 0 | 0
C=C[C@@H]1C[C@@]1(C)[C@@H](NP(=O)(c1ccccc1)c1ccccc1)c1ccccc1 | 37.8 | 0 | 0 | 23.1 | 0 | 0
O=C(NC1(C(F)(F)F)Oc2ccccc2O1)N1CCC2(CC1)OCCO2 | 0 | 0 | 0 | 0 | 0 | 0
COc1ccc2c(CN3CC=C(c4ccccc4)CC3)cc(=O)oc2c1 | 0 | 0 | 0 | - | 0 | 0
CN(C)c1ccc(P(=S)(N(C)C)N(C)C)cc1 | 0 | 0 | 0 | 0 | 0 | 0
Cc1ccccc1-n1c(O)c(/C=N/NC(=O)c2ccncc2)c(=O)[nH]c1=O | - | 0 | 0 | - | 0 | 0
CCN(CC)c1ccc(/C=C2/C(=O)NC(=O)N(CC3CCCO3)C2=O)cc1 (stereo not drawn) | 0 | 0 | 0 | 0 | 0 | 0
CCNC(=O)C1OC(n2cnc3c(N)ncnc32)C(O)C1O (stereo not drawn) | 126.8 | 0 | 0 | 137.6 | 0 | 0
Cc1[nH]c2ccccc2c1C(=O)C(=O)N1CC2CC(C1)c1cccc(=O)n1C2 (stereo not drawn) | 0 | 0 | 0 | - | 0 | 0
CCN(CCNc1ccc([N+](=O)[O-])c2cccnc12)S(=O)(=O)c1ccccc1 | 0 | 0 | 69.7 | 0 | 61.3 | 0
Cc1ccc2cc3cc(C(=O)N4CCC5(CC4)OCCO5)oc3nc2c1 | 0 | 0 | 0 | 0 | 0 | 0
O=C(c1ccco1)c1cn(Cc2ccccc2Cl)c2ccccc12 | 0 | 0 | 0 | 23.9 | 0 | 0 | NPY1 antag ctr=0;NPY2 antag conf=0
CS(=O)(=O)NNP(=O)(NNS(C)(=O)=O)NC(=O)c1ccc(Br)cc1 | - | 0 | 0 | - | 0 | 0
Cc1cc(OC(=O)CCNC(=O)OC(C)(C)C)c2c3c(c(=O)oc2c1)CCC3 | 0 | 0 | 67.7 | 0 | 0 | 0
O=P(Oc1ccccc1)(Oc1ccccc1)C(Nc1ccccc1)c1ccccc1 (stereo not drawn) | 0 | 0 | 0 | 28.2 | 0 | 0 | NPY1 antag ctr=26.5;NPY2 antag conf=20.0
CCC(C)NC(=O)c1c(N)n(CC2CCCO2)c2nc3ccccc3nc12 (stereo not drawn) | 0 | 0 | 0 | 0 | 0 | 0
C[C@H]1O[C@@H](O[C@H]2[C@@H](O)C[C@H](O[C@H]3[C@@H](O)C[C@H](O[C@H]4CC[C@@]5(C)[C@H](CC[C@@H]6[C@@H]5CC[C@]5(C)[C@@H](C7=CC(=O)OC7)CC[C@]65O)C4)O[C@@H]3C)O[C@@H]2C)C[C@H](O)[C@@H]1O | 50.9 | 0 | 0 | 44.5 | 0 | 0
COP(=O)(OC)C(Nc1ccccn1)c1ccccc1 (stereo not drawn) | 0 | 0 | 0 | 0 | 0 | 0
N#Cc1ccccc1Cn1cc(C(=O)c2ccco2)c2ccccc21 | 0 | 0 | 0 | 17.2 | 0 | 0 | NPY1 antag ctr=0;NPY2 antag conf=0
CC(CCc1ccccc1)NC(C)C(O)c1ccc(O)cc1 (stereo not drawn) | 0 | 0 | 85.8 | 0 | 92.0 | 0
COc1ccc(C)cc1NC(=O)c1c(C)nn(Cc2ccccc2)c1Cl | 20.2 | 0 | 0 | 21.4 | 0 | 0
CC(=O)c1ccc(OC(C)C)c(Cc2c(O)[nH]c(=S)[nH]c2=O)c1 | 0 | 0 | 0 | - | 0 | 0
c1ccc(C2OCCN3CCCCC23)cc1 (stereo not drawn) | 0 | 0 | 0 | 0 | 0 | 241.4
SMILES | NPY-Y1 antag | S1P4 antagonist | NPY2 pot ag | NPY-Y2 antag | NPY-Y1 PAM-ag | S1P4 ag | others
O=P(C(c1ccc2c(c1)OCO2)N1CCOCC1)(N1CCOCC1)N1CCOCC1 (stereo not drawn) | 0 | 0 | 0 | 0 | 0 | 0
CCCCn1c(C)c(C(=O)OCC)c2c(CN3CCOCC3)c(O)ccc21 | 33.2 | 0 | 0 | 33.9 | 0 | 0
CCOP(=S)(OCC)c1ccc(N(C)C)cc1 | 0 | 0 | 0 | 17.2 | 0 | 0 | NPY1 antag ctr=0;NPY2 antag conf=0
N=C(N)c1c(O)n(C2CCCCC2)c(=O)n(C2CCCCC2)c1=O | 0 | 0 | 31.0 | 0 | 0 | 0
Cc1cc2c(C(C)C)c(O)c(O)c(C=O)c2c(O)c1-c1c(C)cc2c(C(C)C)c(O)c(O)c(C=O)c2c1O | 0 | 32.4! | 0 | 0 | 0 | 0
CCN1CCN(Cc2cc(C(C)(C)C)c(O)c(C(C)(C)C)c2)CC1 | 0 | 0 | 62.4 | 0 | 68.4 | 0
CCOc1ccc(NC(=O)c2c(C)nn(Cc3ccccc3)c2Cl)cc1 | 0 | 0 | 0 | 0 | 0 | 0
CC(Oc1ccc(-c2ccccc2)cc1)C(=O)O (stereo not drawn) | 24.8 | 0 | 0 | 0 | 0 | 0
CC(C)COc1ccc(C2(C#N)CC[N+](C)(C)CC2)cc1 | 0 | 0 | 0 | 0 | 0 | 0
CC(C)(C)NCC(O)c1cc(Cl)c(N)c(Cl)c1 (stereo not drawn) | 0 | 0 | 87.8 | 0 | 96.6 | 0
Cn1cccc1/C=C1/C(=O)NC(=S)N(Cc2ccc(F)cc2)C1=O | - | 0 | 0 | - | 0 | 0
CN(C(=O)CNC(=O)OCc1ccccc1)c1ccc(Br)cc1C(=O)c1ccccc1Cl | 23.1 | 0 | 0 | 18.1 | 0 | 0
CCC(=NCCC(c1ccccc1)c1ccccc1)c1c(O)[nH]c(=O)[nH]c1=O | 0 | 0 | 0 | 35.1 | 0 | 0 | NPY1 antag ctr=39.8;NPY2 antag conf=66.8
Clc1ccc2c(c1)C(c1ccccc1Cl)=NCc1nnc(N3CCN(CCOc4ccccc4)CC3)n1-2 | 0 | 0 | 0 | 0 | 0 | 0
Cc1ccc(OP(=O)(O)Oc2ccc(C)cc2)cc1 | 25.8 | 0 | 0 | 0 | 0 | 0
Cc1ccc(CN2C3CCCC2CC(NC(=S)NCc2ccccc2)C3)cc1 (stereo not drawn) | 0 | 0 | 0 | - | 0 | 0
CCOC(=O)c1c(C)n(Cc2ccco2)c2ccc(O)cc12 | 0 | 0 | 0 | 0 | 0 | 0
COC(=O)[C@H]1C[C@@H]1[C@H](NP(=O)(c1ccccc1)c1ccccc1)c1ccccc1 | 39.6 | 0 | 0 | 18.6 | 0 | 0
Cc1cc(C)n2nc(SC(C)C(=O)N3CCC4(CC3)OCCO4)nc2n1 (stereo not drawn) | 0 | 0 | 98.8 | 0 | 73.4 | 0
O=C(NC1(C(F)(F)F)Oc2ccc(Cl)cc2O1)N1CCC2(CC1)OCCO2 (stereo not drawn) | 0 | 41.8 | 0 | 0 | 0 | 0
CCCC(=O)N(C)C1=Nc2ccc(Cl)cc2C(c2ccccc2)=[N+]([O-])C1 | - | 0 | 0 | - | 0 | 0
C=CCn1c(O)c(C(CC)=Nc2ccc(N(C)C)cc2)c(=O)[nH]c1=O | - | 0 | 0 | - | 0 | 0
CC1CCC(C(C)C)C(OC(=O)COC(=O)c2ccccc2N)C1 (stereo not drawn) | 0 | 0 | 0 | 18.3 | 0 | 0 | NPY1 antag ctr=0;NPY2 antag conf=0

Screening results (PubChem BioAssay)
